High-throughput results (PubChem)
TRPC4 PAM – positive allosteric modulators of TRPC4, primary screen, cell-based, mouse TRPC4beta, HEK293 mu-opioid, Fluo-4 calcium. DAMGO EC20, Fluo-4 Ca2+ flux; active compounds read high. B-score at 10 µM. AID 2227, 2009. Short transient receptor potential channel 4 (Mus musculus), Q9QUQ5. 310,000 tested, 0.42% active;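 active = B-score of calcium response area above 5 SD of library B-scores, with initial fluorescence ratio within 5 SD of library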
Target sequence (Q9QUQ5 whole entry, looked up): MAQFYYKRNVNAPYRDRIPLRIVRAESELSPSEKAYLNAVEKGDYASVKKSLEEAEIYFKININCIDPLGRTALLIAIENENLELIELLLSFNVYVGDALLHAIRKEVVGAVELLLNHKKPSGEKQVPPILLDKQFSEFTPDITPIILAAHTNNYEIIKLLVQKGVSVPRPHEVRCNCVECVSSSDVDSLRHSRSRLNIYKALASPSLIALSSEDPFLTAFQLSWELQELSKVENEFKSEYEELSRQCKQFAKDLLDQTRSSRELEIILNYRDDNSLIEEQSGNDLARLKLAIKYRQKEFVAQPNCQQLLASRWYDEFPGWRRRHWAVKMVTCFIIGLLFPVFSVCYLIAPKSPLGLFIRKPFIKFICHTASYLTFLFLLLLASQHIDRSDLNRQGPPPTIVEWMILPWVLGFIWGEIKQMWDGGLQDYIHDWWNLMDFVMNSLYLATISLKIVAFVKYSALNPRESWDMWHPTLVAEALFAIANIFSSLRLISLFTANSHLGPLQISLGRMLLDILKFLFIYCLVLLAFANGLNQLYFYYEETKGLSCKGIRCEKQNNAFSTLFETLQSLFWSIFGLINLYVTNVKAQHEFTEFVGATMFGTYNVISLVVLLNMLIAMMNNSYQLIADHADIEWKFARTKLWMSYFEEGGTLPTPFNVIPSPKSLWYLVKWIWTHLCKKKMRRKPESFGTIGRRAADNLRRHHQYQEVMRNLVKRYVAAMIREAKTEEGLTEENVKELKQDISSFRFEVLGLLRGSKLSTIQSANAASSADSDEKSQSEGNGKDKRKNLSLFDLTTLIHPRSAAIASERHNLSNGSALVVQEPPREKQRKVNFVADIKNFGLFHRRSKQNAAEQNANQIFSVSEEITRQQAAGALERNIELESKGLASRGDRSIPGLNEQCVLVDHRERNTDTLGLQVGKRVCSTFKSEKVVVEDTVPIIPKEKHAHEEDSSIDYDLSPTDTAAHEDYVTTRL
TRPC4 act – activators of mouse TRPC4 channel, primary screen, Fluo4 calcium, HEK293 TRPC4beta/mu-opioid cells; Short transient receptor potential channel 4 (Mus musculus), Q9QUQ5; Fluo4 calcium fluorescence; active compounds read high; B-score at 10 µM; 310,000 tested, 0.49% active;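 active = B-score above 5 SD of library B-scores, and initial fluorescence ratio not above library mean plus 5 SD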;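 note: positive B-score marks a calcium rise read as TRPC4 activation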
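Material: HEK293 stable line with TRPC4beta plus mu-opioid receptor; technique: Fluo4 calcium-sensitive dye fluorescence, kinetic, 1 Hz baseline; timing: Fluo4 dye loading 45 min at room temperature, 110 s recording; controls: assay buffer as low control, maximal DAMGO as high control; read-out: integrated baseline-normalised fluorescence ratio, converted to per-well B score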
Kir21 inh – inhibitors of mouse Kir2.1 inward-rectifier potassium channel | Inward rectifier potassium channel 2 (Mus musculus), P35561 | HEK293-Kir2.1, FluxOR thallium flux fluorescence; active compounds read low | B-score at 10 µM | 310,000 tested, 0.85% active;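 active = fluorescence ratio B-score at or below minus 3 SD of library scores, with starting-brightness B-score within 2 SD, cut at about -4.2 in these data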;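 note: channel flux triggered by added potassium and thallium sulfate stimulus; B-score of peak minus minimum fluorescence over baseline after thallium stimulus; more negative B-score means stronger Kir2.1 block with less thallium influx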
TRPC6 inhibitor – mouse TRPC6 channel inhibitors, primary screen, cell-based, HEK293, membrane potential dye; Short transient receptor potential channel 6 (Mus musculus), Q61143; 310,000 tested, 1.1% active; B-score at 10 µM; AID 2553, 2010; ACh-evoked depolarization; active compounds read low;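 active = B-score under library mean minus 3 SD, initial fluorescence not abnormally high, positive integrated signal ratio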;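 note: B-score derived from integrated fluorescence ratio over the kinetic read; more negative B-score means stronger inhibition of depolarization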
TRPC6 act – mouse TRPC6 channel activators, primary screen, cell-based, HEK293, membrane potential dye; 310,000 tested, 0.13% active; HEK293-TRPC6 membrane potential dye fluorescence; active compounds read high; B-score at 10 µM;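 active = B-score of the integrated fluorescence ratio above library mean plus 3 SD, and starting fluorescence ratio within library mean plus 5 SD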;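 note: higher score means more depolarization so channel activation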
TRPC4 inh – inhibitors of mouse TRPC4 channel, primary screen, Fluo4 calcium, HEK293 TRPC4beta/mu-opioid cells; AID 2247, 2010; Short transient receptor potential channel 4 (Mus musculus), Q9QUQ5; B-score at 10 µM; DAMGO-evoked Fluo4 calcium flux; active compounds read low; 300,000 tested, 0.39% active;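 active = B-score over 3 SD under the library average, no early fluorescence shift, positive overall ratio signal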
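material = TRPC4beta/mu-opioid receptor HEK293 cell line | probe or stimulus = sequential submaximal and maximal DAMGO stimulation | compound dosing = one concentration per compound | measured by = Fluo4 Ca2+ flux fluorescence | evaluation = integrated fluorescence ratio relative to baseline, converted to per-well B score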
Of the large screens only hits and unclear results are named; the others gave an inactive call. The list is not random: actives were taken first. Their share in the collection is about 2.9%.

CC1(C)CC(NC(=O)c2cc(COc3cccc(C(F)(F)F)c3)on2)CCO1 (configuration not stated)	TRPC4 inh -6
O=C(NCc1ccccc1Cl)C1CCCN(C(=O)Nc2ccc(F)cc2)C1 (configuration not stated)	none
O=C(CCS(=O)(=O)c1ccc(Cl)cc1)N1CCCc2ccccc21	Kir21 inh -4.8
O=C(NCc1ccc(F)cc1)C1CCCN(S(=O)(=O)c2ccc(-n3cnnn3)cc2)C1 (configuration not stated)	none
CN1CCN(C(=O)C23CC4CC(C)(CC(C)(C4)C2)C3)CC1	TRPC4 inh -6
Cc1ccnc(NS(=O)(=O)c2ccc(CC(C)C)cc2)c1	TRPC4 PAM 13
CCCCN(CC)CCNC(=O)c1cc2c(C)nc3ccccc3c2o1	TRPC4 act 138
COc1ccc(CN2CC(C(=O)N3CCOCC3)CC2=O)cc1 (configuration not stated)	none
CCN1CCN(c2ccc(S(=O)(=O)N3CCCCC3)cc2NC(=O)COc2ccccc2)CC1	TRPC4 act 125
Cc1ccc(CNC(=O)c2cc3c(=O)n4ccccc4nc3n(Cc3ccco3)c2=N)cc1	none
COc1cccc(CN2CCNC(=O)C2CC(=O)NC2CCOCC2)c1OC (configuration not stated)	none
O=C(CN1C(=O)c2ccccc2C1=O)NCC1CCCO1 (configuration not stated)	none
CCn1c(=O)[nH]c(=O)c2c(N)c(C(=O)c3cc(F)ccc3F)sc21	TRPC4 PAM 10
Cc1ccc(-n2c(Cc3cccn3C)nnc2SCC(=O)Nc2ccc3c(c2)OCO3)cc1	none
CC(=O)C1=C(S(=O)(=O)c2ccc(C)cc2)CS(=O)(=O)C1	TRPC4 inh -7
COc1ccc(C(Nc2ccccn2)c2c(NC(=O)c3ccco3)sc(C)c2C)cc1OC (configuration not stated)	TRPC4 inh -6
COc1ccc(C2c3ccc4ccccc4c3Oc3ncn(CCCN(C)C)c(=N)c32)cc1 (configuration not stated)	Kir21 inh -7.2
Cc1c[n+]([O-])cc(C)c1Oc1ccccc1	none
O=C1CN(C(=O)c2ccc(Br)o2)C(c2ccccc2)c2cc(Br)ccc2N1 (configuration not stated)	TRPC4 PAM 13
Cc1ccc(C(=O)N2CCc3ccccc32)o1	none
COc1cc(CCC(=O)NCc2ccc(Cl)cc2)cc(OC)c1OC	none
O=C(COC(=O)C1(c2cccc(F)c2)CCCC1)NCc1ccc2c(c1)OCO2	Kir21 inh -4.21
COc1ccc(N2CCN(S(=O)(=O)c3ccc(Br)s3)CC2)cc1	none
CN1CCN(c2nc(-c3ccccc3)c3cc(Cl)ccc3n2)CC1	Kir21 inh -9.6
COC(=O)c1ccc(NC(=O)CC2C(=O)N(c3ccc(C)cc3)C(=O)N2CC(C)C)cc1 (configuration not stated)	none
Clc1ccc2nc(C3CCN(Cc4ccccc4)CC3)[nH]c2c1	Kir21 inh -6.8
Cc1noc(C)c1S(=O)(=O)N1CCC(C(=O)NCCN2CCC(C)CC2)CC1	none
CN(c1ccc(C(=O)Nc2cccc(O)c2)cc1)S(=O)(=O)c1ccccc1	Kir21 inh -4.77
O=C(O)CN(c1ccc(F)cc1)S(=O)(=O)c1ccc2c(c1)OCCO2	none
O=[N+]([O-])c1cc(-c2ccc(/C=N/c3nc4ccccn4c3-c3ccco3)o2)ccc1Cl	none
Cc1nc2ccc(F)cc2cc1C(=O)NCc1ccco1	none
Cc1ccc2nc3c(c(C(=O)O)c2c1)CCC3	none
CC(Oc1cccc(Cl)c1)C(=O)Nc1cc(S(=O)(=O)N2CCOCC2)ccc1N1CCCCC1 (configuration not stated)	none
Cc1nc(N2CCN(Cc3ccccc3)CC2)nc2c1C(=O)CC(c1ccco1)C2 (configuration not stated)	Kir21 inh -5.3
Clc1ccc(OCCn2ccnc2)c2ccccc12	TRPC4 act 53
COc1cc(C(Nc2ccccn2)c2c(NC(=O)c3ccco3)sc(C)c2C)cc(OC)c1OC (configuration not stated)	none
CCOC(=O)c1cnc2c(C)cc(Cl)cc2c1NCCCN1CCOCC1	none
O=C(CNCc1ccccc1)Nc1ccc(Oc2ccccc2)cc1	Kir21 inh -9.5
CCC(=O)Nc1ccc(N2CCCCC2)cc1	none
O=C1NC(c2ccccc2)=C(c2nc3ccccc3s2)C(c2ccc(F)cc2)N1 (configuration not stated)	TRPC4 PAM 11
CCc1ccc2nc(/N=C(\N)NC(=O)c3ccccc3)nc(C)c2c1	none
Cn1nc(-c2ccc(Cl)cc2)nc2c(=O)n(C)c(=O)nc1-2	TRPC6 inhibitor -5.1
Cc1ccccc1C(=O)NNC(=S)NC(=O)c1cccs1	TRPC4 act 159
CC(C)C(NC(=O)c1ccccc1)C(=O)NCc1ccccn1 (configuration not stated)	none
S=C(NCCc1ccccn1)NC1CCCCC1	TRPC4 act 97
N#C/C(=C\c1ccccc1)C(=O)N(c1ccccn1)C1CCCCC1	Kir21 inh -11
COc1ccc(-n2cccc2/C=C/[N+](=O)[O-])cc1	Kir21 inh -4.8
CC(=O)N(Cc1ccc(Br)cc1)c1cccc(C)c1C	Kir21 inh -4.9
CCCN(CCC)CCCNC(=O)c1cc2cc3ccc(Cl)cc3nc2o1	TRPC4 act 53
COc1ccc(CN2CCN(C(=O)c3ccc(F)cc3)CC2)c(OC)c1	TRPC4 inh -6
CC(C)c1ccccc1OCC(=O)NC1CCCc2ccccc21 (configuration not stated)	Kir21 inh -7
COC(=O)c1[nH]c(C)c(/C(O)=C2\C(=O)C(=O)N(CCN(C)C)C2c2cccs2)c1C (configuration not stated)	none
Cc1onc(-c2ccccc2)c1C(=O)NC(=S)NNC(=O)c1ccncc1	none
